Laboratory results from PMC10549236 (RSC Chemical Biology, 2023).

How the values were obtained:
P. aeruginosa QS system = conditions: cited from earlier work
pyocyanin = experiment: Pyocyanin secretion assay; format: cell-based, Pseudomonas aeruginosa; conditions: 0.08 μM, 20 h
In short: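 P. aeruginosa was cultured with 0.08 μM test compound at 37 °C for about 20 h to OD600 2. Pigment was extracted from about 10 mL of supernatant with chloroform, back-extracted into 0.2 M HCl, and pyocyanin read at A520.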

P. aeruginosa PAO1 = experiment: Mouse wound infection model; format: in vivo; conditions: 2 mg kg^−1 topical twice daily, 48 h post-infection
In short: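 Female BALB/c mice (6–8 weeks, 18–22 g, n = 5 per group) had hair removed and a ~2 mm × 2 mm excisional flank wound made. The wound received ~5 × 10^8 CFU of PBS-washed static overnight PAO1 in 10 μL. Test compound at 2 mg kg−1 in cream was applied topically twice daily; vehicle cream served as control. At 48 h post-infection lesions were excised, homogenised and serially diluted for CFU.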

[1] = test system: P. aeruginosa established biofilms; experiment: Biofilm eradication assay; format: cell-based, Pseudomonas aeruginosa; conditions: 40 μM, third day, 48 h-old biofilm, control = 100%
In short: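 P. aeruginosa was grown in M9 in 6-well plates at 37 °C for 48 h to form mature biofilm. Test compound was then added at 10, 20 or 40 μM and culture continued 2 or 3 days. Wells were PBS-washed ×3, dried, stained with 0.1% crystal violet for 15 min, rinsed, solubilised in 30% acetic acid and read at A595. Untreated was set to 100%; triplicates.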

P. aeruginosa = experiment: Bacterial viability assay; format: cell-based, Pseudomonas aeruginosa
In short: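 Broth dilution in 96-well plates. Test compound at 0.5–6 μg mL−1 in 0.5 μg mL−1 steps was mixed 1:1 by volume with log-phase P. aeruginosa at 10^6 CFU mL−1 and incubated at 37 °C for 22–24 h. Growth was read as OD600, with wells in duplicate.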

[2] = test system: hitAB gene knockout P. aeruginosa mutant (ΔhitAB); experiment: Gallium uptake assay by ICP-MS, ΔhitAB mutant; format: cell-based, Pseudomonas aeruginosa; conditions: 0.16 μM, ICP-MS over time
In short: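 Wild-type and ΔhitAB P. aeruginosa overnight cultures were diluted to OD600 0.1 with 0.16 μM test compound. 5 mL aliquots were taken hourly up to 5 h. Pellets were washed ×3 in PBS with 1 mM EDTA, digested in 70% nitric acid at 60 °C for 2 h, diluted to 2% HNO3 and analysed for gallium by ICP-MS.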

P. aeruginosa biofilm = experiment: Biofilm inhibition assay; format: cell-based, Pseudomonas aeruginosa; conditions: 0.08 μM, 48 h, static, versus negative control

For O=c1cc(-c2ccccc2)oc2cc(O)c(O)c(O)c12 [Baicalein], the “Activity against P. aeruginosa QS system” value (P. aeruginosa QS system) is given as “antagonists against P. aeruginosa QS system”.
In the case of O=c1cc(-c2ccccc2)oc2cc(O)cc(O)c12 [Chrysin], the “Activity against P. aeruginosa QS system” value (P. aeruginosa QS system) is listed as “antagonists against P. aeruginosa QS system”.
With O=[N+]([O-])[O-].O=[N+]([O-])[O-].O=[N+]([O-])[O-].[Ga+3] [Ga(NO3)3] the “Decrease in pyocyanin secretion” value (pyocyanin) was 47%, the “Lower number of CFU of P. aeruginosa compared to the control group” value (P. aeruginosa PAO1) was 2 log and the Biofilms remained [1] was 30%. For the same compound, the IC50 (P. aeruginosa) was 3.11 µg/mL, the “Gallium uptake rate of ΔhitAB mutant compared to WT” value [2] was “significantly abrogated” and the “Reduction of biofilm formation” value (P. aeruginosa biofilm) was “approximately 50%”.
For O=C1C[C@@H](c2ccc(O)cc2)Oc2cc(O)cc(O)c21 [Naringenin], the “Activity against P. aeruginosa QS system” value (P. aeruginosa QS system) is listed as “antagonists against P. aeruginosa QS system”.
